# The list is not random: actives were taken first. Their share in the collection is about 6.4%.
# CHOP inh: inhibitors of CHOP promoter induction, primary screen, cell-based, unfolded protein response, luciferase reporter. CHO-K1 CHOP-promoter luciferase, tunicamycin-induced, 15-18 h. inhibition, % at 10 µM. 220,000 tested, 3.8% active;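 active = compounds that reduced the stress-induced luciferase reporter signal by more than about 70% of percent inhibition, limit read from the data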;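 note: 0% = tunicamycin plus vehicle and 100% = wells without tunicamycin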
# WT yeast gro inh: growth inhibition of WT strain, primary screen, mitochondrial fusion inhibitor project, WT and mutant strains, chemical genetic; inhibition, % at 10 µM; 190,000 tested, 2.1% active; AID 1362, 2008; mitochondrial fusion phenotypic screen; in the data active = inhibition above about 58%; tested in S. cerevisiae
# MPTP block: mitochondrial permeability transition pore inhibitors, primary screen, biochemical, isolated mouse mitochondria, absorbance; 360,000 tested, 1.4% active; Ca2+ swelling absorbance, 30 min; AID 602449, 2012; inhibition, % at 10 µM;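 active = inhibition of 50% or more, scaled per plate between neutral and stimulator controls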;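 note: 0% = DMSO wells given calcium and 100% = 1 mM EGTA wells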
# Tb MetRS inh: T. brucei MetRS inhibitors, primary screen, biochemical, luminescence; methionyl-tRNA synthetase (Trypanosoma brucei brucei); purified T. brucei MetRS, ATP depletion, Kinase-Glo luminescence; inhibition, % at 11.9 µM; 360,000 tested, 0.4% active; AID 624268, 2012;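 active = inhibition above a per-plate cutoff of the control wells' mean inhibition plus 3 SD, cut at about 5.5% in these data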;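 note: 0% = DMSO wells median and 100% = median of wells with control inhibitor compound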
#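 Dosing: 11.9 µM single point; system: parasite MetRS enzyme; technique: luminescence of leftover ATP; times: 15 min enzyme-compound preincubation, 2 h reaction, 10 min detection, 25 °C; replicates: each compound tested once; read-out basis: percent inhibition relative to median high and low control wells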
# GRIN3A LBD mod: binders of NR3A ligand-binding domain, primary screen, biophysical, differential scanning fluorimetry, uHTS. Glutamate receptor ionotropic, NMDA 3A (GRIN3A) ligand-binding domain. NR3A LBD differential scanning fluorimetry, Tm shift; 0% = protein alone, 100% = glycine-bound protein. Tm shift relative to glycine control, % at 25 µM. 340,000 tested, 2.5% active. AID 1259313, 2017;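 active = melting temperature shift of at least 10% of the positive control shift, at one fixed dose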
# EBV gp42 block: Epstein-Barr virus gp42 inhibitors, primary screen, biochemical, uHTS, fluorescence polarization; 220,000 tested, 0.42% active; Fluorescence polarization binding assay, mP read-out; inhibition, % (tested at 21.74 µM); in the data active = inhibition above about 50%
# Target sequence (Q1HVG2 whole entry, looked up): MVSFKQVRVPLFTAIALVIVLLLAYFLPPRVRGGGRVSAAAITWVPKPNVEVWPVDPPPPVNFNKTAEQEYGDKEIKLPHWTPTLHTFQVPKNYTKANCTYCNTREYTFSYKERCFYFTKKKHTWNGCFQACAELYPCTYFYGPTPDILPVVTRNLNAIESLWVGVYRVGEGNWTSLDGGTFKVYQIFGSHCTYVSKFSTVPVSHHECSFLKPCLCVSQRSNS
# * = called active by the depositor; . = no result given.
SMILES,CHOP inh,WT yeast gro inh,MPTP block,Tb MetRS inh,GRIN3A LBD mod,EBV gp42 block
Cc1ccc(Cn2c(=O)c3cccnc3n(CC(=O)Nc3cccc(C(F)(F)F)c3)c2=O)cc1,45,9,13,-1,23*,-32
COc1nc(NCCc2ccc(OC)c(OC)c2)nc(OC)n1,1,-12,0,-2,5,-12
O=S(=O)(NCCSc1ccccc1)c1ccc(F)cc1,91*,5,0,-1,1,-5
CCCn1nc(NC(=O)CC)c2cc3cccc(C)c3nc21,.,.,1,-1,12*,.
OC(COc1ccccc1Cl)CN1CCN(CC(O)COc2ccccc2Cl)CC1 (stereo not drawn),29,19,9,-1,5,-2
CCOC(=O)c1sc(NC(=S)NC(=O)C2CCCC2)cc1C,64,-11,-3,0,-1,-9
CC(C)(C)CC(=O)NC(=S)NCCc1ccccc1,70*,35,0,0,3,-6
Cc1ccc2nc3c(cc2c1)CN(Cc1ccco1)C(=NCC1CCCO1)S3 (stereo not drawn),-56,21,-3,0,4,1
CCc1ccc(CN2CCCC(CNS(=O)(=O)c3ccc(OC)cc3)C2)cc1 (stereo not drawn),6,4,0,-1,3,-9
COc1cc2cc(C(c3nnnn3C3CCCCC3)N(C)C3CCCCC3)c(=O)[nH]c2cc1OC (stereo not drawn),84*,14,0,0,-5,5
Cn1c(-c2c(N)n(CCc3ccccc3)c3nc4ccccc4nc23)nc2ccccc21,-44,50,2,0,11*,-10
Cc1cccc(C)c1NC(=S)NC(C)CCc1ccccc1 (stereo not drawn),15,73*,-17,-1,-2,-6
O=[N+]([O-])c1ccc(NN=Cc2ccc(O)cc2O)nc1,.,.,2,1,27*,.
CCOC(=O)C1CCN(c2nc3ccccc3nc2C(C#N)C(=O)NCCc2ccccc2)CC1 (stereo not drawn),-17,82*,.,.,.,36
Cc1ccc(S(=O)(=O)N(CC2CO2)c2cccc([N+](=O)[O-])c2)cc1 (stereo not drawn),.,.,1,-1,-1,.
Cc1cc(OCC(=O)NCCCn2ccnc2)c2c(C)cc(=O)oc2c1,.,.,-2,-1,1,.
CCCn1c(SCC(=O)N(C)C2CCS(=O)(=O)C2)nc2sc3c(c2c1=O)CCC3 (stereo not drawn),.,.,-2,0,-2,.
Oc1ccc(C=NNC(=S)Nc2cccnc2)nc1,.,.,-2,0,11*,.
O=C(Nc1cccc(Br)c1)c1cc2ccccc2o1,48,9,22,-1,32*,-8
C/C(=N/Nc1nc(-c2ccccc2F)nc2ccccc12)c1ccccc1O,7,.,4,0,-5,-12
O=C(Nc1cccc(/C=C/c2nc3ccccc3c(=O)[nH]2)c1)c1ccccc1Cl,-12,.,4,0,-4,-15
COc1ccccc1C(=O)Nc1ccc2oc(-c3ccc(F)cc3)nc2c1,30,-18,4,-1,14*,5
COc1ccc(-c2nn(-c3ccccc3)cc2C(=O)OCC(=O)c2ccc(C)c([N+](=O)[O-])c2)cc1,87*,8,2,1,2,-13
CN(c1cccc(NC(=O)CN(c2ccc(C34CC5CC(CC(C5)C3)C4)cc2)S(C)(=O)=O)c1)S(C)(=O)=O,26,-4,4,0,30*,7
Cc1cccc(-n2c3nc(=O)[nH]c(=O)c-3cc3cc([N+](=O)[O-])ccc32)c1,-10,-1,0,2,4,-8
SMILES,CHOP inh,WT yeast gro inh,MPTP block,Tb MetRS inh,GRIN3A LBD mod,EBV gp42 block
Cc1cccc(C)c1NC(=O)CSc1nc(COc2ccccc2)nc2ccccc12,88*,-3,3,0,-5,-19
O=C1COc2ccc(S(=O)(=O)N3CCN(c4ccccc4F)CC3)cc2N1,.,.,-2,0,12*,.
CCN=c1scc(C)n1/N=C/c1cc(Br)c(O)c(Br)c1,29,13,1,0,-3,-2
COC(=O)c1c(NC(=O)c2c(-c3ccccc3Cl)noc2C)sc2c1CCC2,81*,75*,3,-2,-3,-12
COC(=O)N1C(=O)[C@](Cc2ccccc2)(c2ccccc2)N1C(=O)OC,.,.,1,0,13*,.
CC(=O)Nc1nc2n(n1)C(c1ccccc1)C=C(c1ccccc1)N2 (stereo not drawn),33,4,0,0,2,32
CC(NC(=O)CN1CCN(c2ccc(Cl)cc2)CC1)c1ccccc1 (stereo not drawn),.,.,1,0,-1,.
O=C(NC(=S)N1CCCCC1CO)C12CC3CC(CC(C3)C1)C2 (stereo not drawn),-18,.,2,1,2,-2
O=C(N/N=C/C=C/c1ccccc1)c1ccncc1,13,-22,1,-1,25*,-25
O=C(NCC(=O)N(c1ccccc1)C(C(=O)NC1CCCCC1)c1cccnc1)c1cccs1 (stereo not drawn),86*,-18,2,0,-2,0
CCC(c1nnnn1-c1ccc(OC)cc1)N1CCN(C/C=C/c2ccccc2)CC1 (stereo not drawn),.,.,0,0,.,.
CC1CC(C)(C)Nc2ccc(N=O)cc21 (stereo not drawn),96*,75*,0,0,-8,-6
COc1ccc(-c2cc(C(=O)Nc3c(C)nn(Cc4ccc(Cl)cc4)c3C)no2)cc1,81*,4,1,-1,6,-5
O=C(c1cc2ccccc2oc1=O)N1CCN(CCc2ccccc2)CC1,8,-9,0,-1,-3,9
COc1cc(/C=C2/C(=O)NN(c3cccc(C)c3)C2=O)cc([N+](=O)[O-])c1O,-14,1,1,0,-6,-2
O=C1NC(=Nc2ccccc2)S/C1=C\C=C\c1ccco1,87*,12,5,2,11*,-17
CC1=CC(C#N)(C#N)C(C#N)(C#N)C(c2ccccc2)N1 (stereo not drawn),32,12,.,.,.,114*
O=S(=O)(NN=Cc1cccc(Cl)c1)c1ccccc1,.,.,-1,-1,.,.
COc1ccc(NS(=O)(=O)c2cccc(C(=O)Nc3ccccc3C(=O)O)c2)cc1,.,.,1,2,-1,.
O=C(Nc1cccc(F)c1)C1CCN(C(=O)c2ccc(Cl)cc2)CC1,16,22,0,0,12*,21
COc1cc(C(=O)N2CCN(c3cc(Cl)ccc3Cl)CC2)cc(OC)c1OC,.,11,0,0,-3,-4
CCCCC(=O)NC(c1ccccc1OC)c1ccc2cccnc2c1O (stereo not drawn),72*,.,1,-1,-3,-11
Brc1ccc(N=Nc2ccc3ccccc3n2)cc1,91*,.,1,-1,2,-17
